Measured values published in ChEMBL document CHEMBL2429791, “Preparation of asymmetric urea derivatives that target prostate-specific membrane antigen for SPECT imaging” (J Med Chem, 2013).

What was measured:
Type in all cases: ADME, organism-based
[1] = system: Blood; assay: Biodistribution in blood of C.B.-17/Icr +/+ Jcl mouse xenografted with human LNCAP and PC3 cells at 25.9 MBq, iv after 30 mins; details: in vivo, 0.5 h
Outline: (§1)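 ¹²⁵I-labelled tracer given iv by tail vein to mice (22–24 g) bearing LNCaP (left shoulder) and PC-3 (right shoulder) xenografts of about 5–10 mm, grown from 1–5 × 10⁶ cells in 1:1 Matrigel. n=4 per time point; decapitated at 2 min, 30 min, 1, 3, 6 h. Tissues weighed and counted; uptake as %ID/g, mean ± SD.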

[2] = system: Nucleic Acid; assay: Ratio of drug level in human LNCAP cells xenografted in C.B.-17/Icr +/+ Jcl mouse to muscle of C.B.-17/Icr +/+ Jcl mouse xenografted with human LNCAP and PC3 cells at 25.9 MBq, iv after 6 hrs; details: in vivo
Outline: (§2)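 Tumor-to-blood and tumor-to-muscle ratios were calculated from %ID/g values in ¹²⁵I-tracer biodistribution in LNCaP/PC-3 xenografted mice. Tail-vein dosing, n=4 per time point, sacrifice at 2 min, 30 min, 1, 3 or 6 h.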

[3] = system: Kidney; assay: Biodistribution in kidney of C.B.-17/Icr […] Jcl mouse xenografted with human LNCAP and PC3 cells at 25.9 MBq, iv after 3 hrs; details: in vivo; outline: as §1
[4] = system: Intestine; assay: Biodistribution in intestine of C.B.-17/Icr […] Jcl mouse xenografted with human LNCAP and PC3 cells at 25.9 MBq, iv after 6 hrs; details: in vivo; outline: as §1
[5] = system: Intestine; assay: Biodistribution in intestine of C.B.-17/Icr +/+ Jcl mouse xenografted with human LNCAP and PC3 cells at 25.9 MBq, iv after 1 hr; details: in vivo; outline: as §1
[6] = system: Stomach; assay: Biodistribution in stomach of C.B.-17/Icr +/+ Jcl mouse xenografted with human LNCAP and PC3 cells at 25.9 MBq, iv after 3 hrs; details: in vivo
Outline: (§3)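 Radioiodinated (¹²⁵I) tracer given by tail-vein injection to mice bearing LNCaP (left shoulder) and PC-3 (right shoulder) xenografts, 22–24 g, grown to about 5–10 mm. Groups of n=4 were decapitated at 2 min, 30 min, 1 h, 3 h or 6 h. Tissues were weighed and counted, and uptake was expressed as %ID/g (mean ± SD).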

[7] = system: Muscle tissue; assay: Biodistribution in muscle of C.B.-17/Icr +/+ Jcl mouse xenografted with human LNCAP and PC3 cells at 25.9 MBq, iv after 1 hr; details: in vivo; outline: as §3
[8] = Ratio of drug level in human LNCAP cells xenografted in C.B.-17/Icr +/+ Jcl mouse to blood of C.B.-17/Icr +/+ Jcl mouse xenografted with human LNCAP and PC3 cells at 25.9 MBq, iv after 2 mins; details: LNCAP tumour xenograft relative to blood; outline: as §2
[9] = system: LNCaP; assay: Biodistribution in LNCAP cells in C.B.-17/Icr +/+ Jcl mouse xenografted with human LNCAP and PC3 cells at 25.9 MBq, iv after 2 mins; details: in vivo; outline: as §1
[10] = system: Lung; assay: Biodistribution in lung of C.B.-17/Icr +/+ Jcl mouse xenografted with human LNCAP and PC3 cells at 25.9 MBq, iv after 30 mins; details: in vivo, 0.5 h; outline: as §3
[11] = Ratio of drug level in human PC3 cells xenografted in C.B.-17/Icr +/+ Jcl mouse to blood of C.B.-17/Icr +/+ Jcl mouse xenografted with human LNCAP and PC3 cells at 25.9 MBq, iv after 30 mins; details: PC3 tumour xenograft relative to blood
Outline: (§4)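 Mice (22–24 g) carried PC-3 (right shoulder) and LNCaP (left shoulder) tumors, raised by injecting 1–5 × 10⁶ cells in 1:1 PBS/Matrigel and used at about 5–10 mm diameter. [¹²⁵I]-tracer was given via the tail vein, n=4 per time point, and mice were decapitated at 2 min, 30 min, 1, 3 or 6 h. Tissues were weighed and γ-counted as %ID/g. Tumor/blood and tumor/muscle ratios were taken from %ID/g, mean ± SD.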

[12] = system: Stomach; assay: Biodistribution in stomach of C.B.-17/Icr +/+ Jcl mouse xenografted with human LNCAP and PC3 cells at 25.9 MBq, iv after 30 mins; details: in vivo, 0.5 h; outline: as §3
[13] = Ratio of drug level in human LNCAP cells xenografted in C.B.-17/Icr +/+ Jcl mouse to blood of C.B.-17/Icr +/+ Jcl mouse xenografted with human LNCAP and PC3 cells at 25.9 MBq, iv after 3 hrs; details: LNCAP tumour xenograft relative to blood; outline: as §2
[14] = system: Nucleic Acid; assay: Ratio of drug level in human PC3 cells xenografted in C.B.-17/Icr +/+ Jcl mouse to muscle of C.B.-17/Icr +/+ Jcl mouse xenografted with human LNCAP and PC3 cells at 25.9 MBq, iv after 3 hrs; details: in vivo; outline: as §4
[15] = system: PC-3; assay: Biodistribution in PC3 cells in C.B.-17/Icr +/+ Jcl mouse xenografted with human LNCAP and PC3 cells at 25.9 MBq, iv after 1 hr; details: in vivo; outline: as §1
[16] = system: Spleen; assay: Biodistribution in spleen of C.B.-17/Icr scid/scid Jcl mouse xenografted with human LNCAP and PC3 cells at 25.9 MBq, iv after 30 mins; details: in vivo, 0.5 h
[17] = system: Kidney; assay: Drug excretion in C.B.-17/Icr […] Jcl mouse kidney xenografted with human LNCAP and PC3 cells at 25.9 MBq, iv; details: in vivo
[18] = system: Blood; assay: Biodistribution in blood of C.B.-17/Icr +/+ Jcl mouse xenografted with human LNCAP and PC3 cells at 25.9 MBq, iv after 1 hr; details: in vivo; outline: as §1
[19] = system: Nucleic Acid; assay: Ratio of drug level in human LNCAP cells xenografted in C.B.-17/Icr +/+ Jcl mouse to muscle of C.B.-17/Icr +/+ Jcl mouse xenografted with human LNCAP and PC3 cells at 25.9 MBq, iv after 30 mins; details: in vivo, 0.5 h; outline: as §2
[20] = system: Intestine; assay: Biodistribution in intestine of C.B.-17/Icr +/+ Jcl mouse xenografted with human LNCAP and PC3 cells at 25.9 MBq, iv after 30 mins; details: in vivo, 0.5 h; outline: as §1
[21] = system: LNCaP; assay: Biodistribution in LNCAP cells in C.B.-17/Icr +/+ Jcl mouse xenografted with human LNCAP and PC3 cells at 25.9 MBq, iv after 3 hrs; details: in vivo; outline: as §1
[22] = Ratio of drug level in human PC3 cells xenografted in C.B.-17/Icr +/+ Jcl mouse to blood of C.B.-17/Icr +/+ Jcl mouse xenografted with human LNCAP and PC3 cells at 25.9 MBq, iv after 2 mins; details: PC3 tumour xenograft relative to blood; outline: as §4
[23] = system: Kidney; assay: Biodistribution in kidney of C.B.-17/Icr […] Jcl mouse xenografted with human LNCAP and PC3 cells at 25.9 MBq, iv after 1 hr; details: in vivo; outline: as §1
[24] = system: Heart; assay: Biodistribution in heart of C.B.-17/Icr +/+ Jcl mouse xenografted with human LNCAP and PC3 cells at 25.9 MBq, iv after 3 hrs; details: in vivo; outline: as §1

Q: Which results are given for `O=C(O)CC[C@H](NC(=O)N[C@@H](CSC1CC(=O)N(CCCC[C@H](NC(=O)CNC(=O)c2cccc([125I])c2)C(=O)O)C1=O)C(=O)O)C(=O)O` (some centres undefined)?
A: Drug uptake [1]: 1.3 % ID/g; Ratio [2]: 76.7; Drug uptake [3]: 110 % ID/g; Drug uptake [4]: 5.3 % ID/g; Drug uptake [5]: 16.5 % ID/g; Drug uptake [6]: 1 %ID; Drug uptake [7]: 0.5 % ID/g; Kp at 2 min [8]: 0.6; Drug uptake [9]: 4.2 % ID/g; Drug uptake [10]: 2.9 % ID/g; Kp at 0.5 h [11]: 0.7; Drug uptake [12]: 2.2 %ID; Kp at 3 h [13]: 13.8; Ratio [14]: 1.5; Drug uptake [15]: 0.7 % ID/g; Drug uptake [16]: Active; Drug excretion [17]: Active; Drug uptake [18]: 1 % ID/g; Ratio [19]: 11.1; Drug uptake [20]: 11.2 % ID/g; Drug uptake [21]: 9.5 % ID/g; Kp at 2 min [22]: 0.4; Drug uptake [23]: 92.8 % ID/g; Drug uptake [24]: 0.7 % ID/g
